Data set [1] in a line: In vivo metabolic stability, mouse blood 5 min pi, without or with PA. More on the design: species or system Swiss albino mice. Particulars: peripheral mouse blood, HPLC; for Intact radiopeptide, 5 min pi (+ phosphoramidon): PA coinjected, n=2; for Intact radiopeptide, 5 min pi: radioligand alone, n=3. The gist of the method:
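Healthy male Swiss albino mice (30 ± 5 g) were injected with the 177Lu-labelled test peptide alone (n = 3) or with coinjected phosphoramidon (n = 2). Blood was collected at 5 min pi and analysed by HPLC radiochromatography for the percentage of intact radioligand.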

The subject of data set [2] is PC-3 xenografts. Put plainly: Influence of injected peptide dose on biodistribution. It counts as in vivo, BALB/c nu/nu mice. Particulars: 750 pmol in comparison to 50 pmol, 1 hr pi. The gist of the method: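 PC-3-xenografted BALB/c nu/nu mice (17 ± 2 g; tumours 0.19 ± 0.06 g) were injected with 80 kBq of the 177Lu-labelled test peptide at a total peptide dose of 50, 100, 250, 500 or 750 pmol/animal, with phosphoramidon coinjection. Tumour and organ uptake were measured at 1 hr pi; tumour slices were also examined by ex vivo autoradiography.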

Data set [3] has as its system PC-3 xenografts. Put plainly: Influence of PA coinjection on biodistribution. Particulars: 1 hr pi. It counts as in vivo, BALB/c nu/nu mice.
The test system of data set [4] is PC-3 xenografts. Put plainly: Biodistribution over time. It counts as in vivo, BALB/c nu/nu mice. Particulars: 24 hr pi vs peak at 1 hr pi, 100 pmol. The method, boiled down:
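PC-3-xenografted BALB/c nu/nu mice received the 177Lu-labelled test peptide (80 kBq, 100 pmol/animal, 100 μl) with coinjected NEP inhibitor phosphoramidon. Animals were euthanized at 0.5, 1, 2, 4, 24, 48 and 90 hr pi, and tumour and organ activity uptake were measured.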

In data set [5] the test system is PC-3 xenografts. Put plainly: Experimental in vivo therapy. More on the design: species or system BALB/c nu/nu mice.
Data set [6] deals with PC-3 xenografts. Put plainly: Dosimetry estimates. Set-up: species or system BALB/c nu/nu mice. Particulars: per 60 MBq treatment cycle (200 pmol). The gist of the method: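 Organ absorbed doses were estimated for a 100 pmol injection of the 177Lu-labelled test peptide. The estimate used time-course biodistribution data from PC-3-xenografted nude mice and a MOBY-phantom dosimetry model. Other peptide masses were scaled by the ratio of 1 hr uptake at 50–250 pmol to the 100 pmol 1 hr uptake; uptake versus mass was fitted with exponential curves. Doses were expressed per 60 MBq cycle.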

The text below walks through data of article PMC6852655 (International Journal of Cancer, 2019).

Some results are limits rather than exact numbers.

Regarding `CC(C)C[C@H](NC(=O)C[C@H](O)[C@H](CC(C)C)NC(=O)[C@H](Cc1c[nH]cn1)NC(=O)CNC(=O)[C@@H](NC(=O)[C@H](C)NC(=O)[C@H](Cc1c[nH]c2ccccc12)NC(=O)[C@H](CCC(N)=O)NC(=O)[C@@H](Cc1ccccc1)NC(=O)COCCOCCNC(=O)CN1CCN(CC(=O)O)CCN(CC(=O)O)CCN(CC(=O)O)CC1)C(C)C)C(N)=O` [^177Lu-DOTA-PEG2-RM26, metal not drawn], in data set [1], the “Intact radiopeptide, 5 min pi (+ phosphoramidon)” value was more than 96% and the “Intact radiopeptide, 5 min pi” value is 64.7 ± 4.6%.
On to `CC(C)C[C@H](NC(=O)C[C@H](O)[C@H](CC(C)C)NC(=O)[C@H](Cc1c[nH]cn1)NC(=O)CNC(=O)[C@@H](NC(=O)[C@H](C)NC(=O)[C@H](Cc1c[nH]c2ccccc12)NC(=O)[C@H](CCC(N)=O)NC(=O)[C@@H](Cc1ccccc1)NC(=O)COCCOCCNC(=O)CCC(C(=O)O)N1CCN(CC(=O)O)CCN(CC(=O)O)CCN(CC(=O)O)CC1)C(C)C)C(N)=O` (stereo partly drawn) [^177Lu-DOTAGA-PEG2-RM26, metal not drawn], for which the “Decrease of tumor uptake” value in the data set with PC-3 xenografts [2] is on record as “threefold”. In addition, in the data set with PC-3 xenografts [3] (50 pmol, PA vs control), the “Increase of pancreatic uptake with PA” value was “threefold” and the “Increase of tumor uptake with PA” value was found to be 1.6 fold. In the data set on PC-3 xenografts [3] (PA coinjection), the “Amplification of tumor uptake with PA” value is 60%. Also, the “Decrease of tumor uptake” value with PC-3 xenografts [4] was “fourfold”. Besides, the “Median survival compared with controls” value in the data set on PC-3 xenografts [5] (6 cycles iv every second day, n=11-12) was “significant prolongation of median survival”. In the data set with PC-3 xenografts [5] (6 cycles, 200 pmol/60 MBq, +PA), the Tumor growth entry is listed as “significant inhibition of tumor growth”. In the data set with PC-3 xenografts [6], the “Estimated absorbed dose to the kidneys” value was 5 Gy and the “Estimated absorbed dose to the tumor” value was 11 Gy. For the same compound, in data set [1], the “Intact radiopeptide, 5 min pi (+ phosphoramidon)” value is on record as more than 98% and the “Intact radiopeptide, 5 min pi” value is 70.7 ± 3.1%.
`CC(C)C[C@H](NC(=O)C[C@H](O)[C@H](CC(C)C)NC(=O)[C@H](Cc1c[nH]cn1)NC(=O)CNC(=O)[C@@H](NC(=O)[C@H](C)NC(=O)[C@H](Cc1c[nH]c2ccccc12)NC(=O)[C@H](CCC(N)=O)NC(=O)[C@@H](Cc1ccccc1)NC(=O)COCCOCCNC(=O)CCC(C(=O)O)N1CCN(CC(=O)O)CCN(CC(=O)O)CC1)C(C)C)C(N)=O` (stereo partly drawn) [^177Lu-NODAGA-PEG2-RM26, metal not drawn]: in data set [1], the “Intact radiopeptide, 5 min pi (+ phosphoramidon)” value is recorded as more than 96% and the “Intact radiopeptide, 5 min pi” value was 64.0 ± 2.0%.
